Measurements published in ChEMBL document CHEMBL1641473, “Synthesis, structure, theoretical and experimental in vitro antioxidant/pharmacological properties of α-aryl, N-alkyl nitrones, as potential agents for the treatment of cerebral ischemia” (2011).

Tests used:
Type in all cases: functional
[1] = Antioxidant activity assessed as trolox equivalents of peroxyl radical scavenging activity by ORAC assay
How it was run: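 Fluorescein (70 nM) with 2,2'-azobis(2-methylpropionamidine) dihydrochloride (12 mM) and antioxidant in 75 mM phosphate buffer pH 7.4 at 37 °C. Fluorescence recorded every minute for 98 min. Net AUC taken against the blank and plotted against concentration; slope divided by the slope of the Trolox curve from the same assay. Duplicate wells, at least three independent assays.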

[2] = test system: Radical scavenging activity; experiment: Antioxidant activity of the compound assessed as DPPH radical scavenging activity at 0.5 mM after 2 hrs
How it was run: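 DPPH radical mixed with nitrone and held 2 h at room temperature in the dark. DPPH absorbance read at 517 nm. RSA% = 100 × (A0 − Ai)/A0, with A0 and Ai the absorbance without and with nitrone. Quadruplicate wells, at least three independent runs; mean ± SEM.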

[3] = test system: Mus musculus; experiment: Neuroprotective activity in NMRI mouse assessed as protection against t-BHP-induced lethality at 150 mg/kg, ip after 30 mins relative to control; details: route intraperitoneal
[4] = test system: SH-SY5Y; experiment: Neuroprotective activity against rotenone/oligomycin-A-induced death in human SH-SY5Y cells assessed as protective effect at 1 uM after 2 hrs by MTT assay
How it was run: (§1)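 Human SH-SY5Y neuroblastoma cells, low passage (<13), grown in 1:1 Ham's F-12/EMEM with 10% heat-inactivated FBS. Seeded at 1×10⁵ cells/well and treated before confluence in EMEM with 1% FBS. Insult was 30 µM rotenone plus 10 µM oligomycin-A for 24 h. Viability read by MTT (2 h, 37 °C, dark), then lysis and absorbance at 540 nm.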

[5] = test system: SH-SY5Y; experiment: Neuroprotective activity against rotenone/oligomycin-A-induced death in human SH-SY5Y cells assessed as increase of cell viability at 1 uM after 2 hrs by MTT assay; how it was run: as §1
[6] = test system: SH-SY5Y; experiment: Neuroprotective activity against rotenone/oligomycin-A-induced death in human SH-SY5Y cells assessed as protective effect at 1 mM after 2 hrs by MTT assay; how it was run: as §1
[7] = test system: SH-SY5Y; experiment: Neuroprotective activity against rotenone/oligomycin-A-induced death in human SH-SY5Y cells assessed as increase of cell viability at 1 mM after 2 hrs by MTT assay; how it was run: as §1
[8] = Antioxidant activity assessed as hydroxyl radical scavenging activity at 50 uM after 2 hrs by benzoic acid method
How it was run: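 Hydroxyl radical from a Fenton reaction (Fe2+ plus H2O2 10 mmol) hydroxylates benzoate to fluorescent hydroxybenzoates. Incubation 2 h at 37 °C with or without nitrone; fluorescence read at excitation 305 nm, emission 407 nm. RSA% relative to no-nitrone control. Quadruplicate wells, at least three independent runs; mean ± SEM.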

[9] = test system: Radical scavenging activity; experiment: Antioxidant activity of the compound assessed as DPPH radical scavenging activity at 15 mM after 2 hrs
How it was run: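 DPPH radical added to test compound; mixture kept 2 h at room temperature in the dark, then absorbance read at 517 nm. RSA% = 100×(A0−Ai)/A0, where A0 and Ai are DPPH absorbance without and with compound. Quadruplicate wells, at least three independent runs; mean ± SEM.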

[10] = test system: SH-SY5Y; experiment: Neuroprotective activity against rotenone/oligomycin-A-induced death in human SH-SY5Y cells assessed as protective effect at 10 nM after 2 hrs by MTT assay; how it was run: as §1
[11] = test system: SH-SY5Y; experiment: Neuroprotective activity against rotenone/oligomycin-A-induced death in human SH-SY5Y cells assessed as increase of cell viability at 10 nM after 2 hrs by MTT assay; how it was run: as §1

CC(C)(C)/[N+]([O-])=C/c1c[nH]c2ccccc12
Activity (Trolox equivalents) [1]: 3.69 | Activity [2]: 1.2% | Activity [3]: 60% | Activity [4]: 8% | Activity [5]: 64.1%

CC(=O)N[C@@H](CS)C(=O)O [ACETYLCYSTEINE]
Activity [6]: 25% | Activity [7]: 63.1%

COc1cc(Br)c(/C=[N+](\[O-])Cc2ccccc2)cc1OC
Activity (Trolox equivalents) [1]: 0.03 | Activity [2]: 0.2% | Activity [3]: 116% | Activity [8]: 95.1% | Activity [4]: 3% | Activity [5]: 65.3%

CC(C)(C)/[N+]([O-])=C/c1cccnc1Br
Activity (Trolox equivalents) [1]: 0.01 | Activity [2]: 3.9% | Activity [3]: 76% | Activity [8]: 95.1% | Activity [4]: 24% | Activity [5]: 60.1%

[O-]/[N+](=C\c1ccccc1)Cc1ccccc1
Activity (Trolox equivalents) [1]: 0.01 | Activity [2]: 0.6% | Activity [3]: 111% | Activity [8]: 95.7% | Activity [4]: 18.4% | Activity [5]: 70.8%

COc1cc(Br)c(/C=[N+](\[O-])Cc2ccccc2)cc1O
Activity (Trolox equivalents) [1]: 7.36 | Activity [2]: 25.9% | Activity [3]: 111% | Activity [8]: 94.6% | Activity [4]: 8.7% | Activity [5]: 64.2%

COc1cc(/C=C/C(=O)CC(=O)/C=C/c2ccc(O)c(OC)c2)ccc1O [CURCUMIN]
Activity [3]: 106% | Activity [8]: 96.8% | Activity [9]: 35%

C/[N+]([O-])=C/c1ccccc1
Activity (Trolox equivalents) [1]: 0 | Activity [2]: 0.8% | Activity [8]: 95.3% | Activity [4]: 18.7% | Activity [5]: 64.7%

COc1ccc2[nH]cc(CCNC(C)=O)c2c1 [MELATONIN]
Activity [10]: 17% | Activity [11]: 59%

COc1cc(/C=[N+](\[O-])Cc2ccccc2)ccc1O
Activity (Trolox equivalents) [1]: 2.93 | Activity [2]: 88.2% | Activity [8]: 96.9% | Activity [4]: 16.9% | Activity [5]: 63.9%

COc1cc(/C=[N+](\[O-])Cc2ccccc2)c(Br)cc1O
Activity (Trolox equivalents) [1]: 6.4 | Activity [2]: 40.7% | Activity [8]: 95.7% | Activity [4]: 13.4% | Activity [5]: 62.8%

COc1cc(Br)c(/C=[N+](\[O-])C(C)(C)C)cc1OC
Activity (Trolox equivalents) [1]: 0.03 | Activity [2]: 0.8% | Activity [3]: 70% | Activity [8]: 96.3% | Activity [4]: 0% | Activity [5]: 63.1%

COc1cc(Br)c(/C=[N+](\[O-])C(C)(C)C)cc1O
Activity (Trolox equivalents) [1]: 5.58 | Activity [2]: 31.1% | Activity [3]: 87% | Activity [8]: 96.3% | Activity [4]: 11% | Activity [5]: 65%

O=c1c(O)c(-c2ccc(O)c(O)c2)oc2cc(O)cc(O)c12
Activity (Trolox equivalents) [1]: 10.5 | Activity [8]: 96.6% | Activity [9]: 94.2%

Cc1c(C)c2c(c(C)c1O)CCC(C)(C(=O)O)O2 (stereo not drawn)
Activity (Trolox equivalents) [1]: 1 | Activity [8]: 94.3%

COc1ccc2c(c1)cc(/C=[N+](\[O-])C(C)(C)C)n2C
Activity (Trolox equivalents) [1]: 7.98 | Activity [2]: 4.8% | Activity [3]: 50% | Activity [4]: 4.4% | Activity [5]: 62.8%

CC(C)(C)/[N+]([O-])=C/c1ccccc1
Activity (Trolox equivalents) [1]: 0 | Activity [2]: 1.4% | Activity [3]: 73% | Activity [8]: 94.9% | Activity [4]: 18.6% | Activity [5]: 69.6%

CC(C)(C)/[N+]([O-])=C/c1cccnc1Cl
Activity (Trolox equivalents) [1]: 0.01 | Activity [2]: 1.6% | Activity [3]: 74% | Activity [8]: 94.9% | Activity [4]: 0% | Activity [5]: 61.4%

COc1cc(/C=[N+](/C)[O-])ccc1O
Activity (Trolox equivalents) [1]: 3.35 | Activity [2]: 87.6% | Activity [8]: 96.5%
